Calls of active or inactive are those of the source. The calls are words filed in the database; no cut-off is given here.
How the values were obtained:
[1] = system: Oligodendrocyte progenitor cell; assay: Inhibition of HDAC in mouse oligodendrocyte progenitor cells assessed as decreased in number of differentiating cells at 20 nM after 24 to 48 hrs by CNP and MBP staining based assay; settings: time 24-48 hrs
[2] = biological target: Protein arginine N-methyltransferase 5 (Mus musculus) (UniProt Q8CIG8); assay: Inhibition of PRMT5 in mouse oligodendrocyte progenitor cells assessed as decrease in levels of H4R3me2s at 10 nM incubated for 24 to 72 hrs by Western blot analysis; type: cell-based; settings: Oligodendrocyte progenitor cell, time 24-72 hrs
Sequence of Protein arginine N-methyltransferase 5 (Mus musculus) (Q8CIG8 whole entry): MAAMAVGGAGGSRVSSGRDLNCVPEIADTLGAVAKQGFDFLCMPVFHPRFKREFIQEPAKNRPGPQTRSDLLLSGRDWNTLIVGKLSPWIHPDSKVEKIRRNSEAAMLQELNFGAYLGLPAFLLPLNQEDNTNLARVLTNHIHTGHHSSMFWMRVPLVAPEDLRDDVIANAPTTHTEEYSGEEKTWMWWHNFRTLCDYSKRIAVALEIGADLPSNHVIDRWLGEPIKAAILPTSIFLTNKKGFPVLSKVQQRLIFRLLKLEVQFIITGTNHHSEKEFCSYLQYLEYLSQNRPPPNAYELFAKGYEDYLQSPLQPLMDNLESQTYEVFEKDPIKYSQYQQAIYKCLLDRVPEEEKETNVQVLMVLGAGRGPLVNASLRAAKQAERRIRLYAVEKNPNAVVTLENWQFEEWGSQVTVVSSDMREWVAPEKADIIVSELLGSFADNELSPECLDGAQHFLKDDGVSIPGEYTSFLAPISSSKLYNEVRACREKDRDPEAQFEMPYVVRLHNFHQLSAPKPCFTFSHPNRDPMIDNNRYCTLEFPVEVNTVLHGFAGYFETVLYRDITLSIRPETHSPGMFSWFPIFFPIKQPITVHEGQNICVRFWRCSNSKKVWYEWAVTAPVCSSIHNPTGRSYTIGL

[3] = biological target: Protein arginine N-methyltransferase 5 (Mus musculus) (UniProt Q8CIG8); assay: Inhibition of PRMT5 in mouse oligodendrocyte progenitor cells assessed as decrease in levels of H4R3me2s in presence of 100 uM KAT inhibitor Butyrolactone-3 after 24 to 48 hrs by immunoreactivity based analysis; settings: Oligodendrocyte progenitor cell, time 24-48 hrs
[4] = biological target: Protein arginine N-methyltransferase 5 (Mus musculus) (UniProt Q8CIG8); assay: Inhibition of PRMT5 in mouse oligodendrocyte progenitor cells assessed as increase in levels of H4K5Ac incubated for 24 to 72 hrs by immunoreactivity based analysis; settings: Oligodendrocyte progenitor cell, time 24-72 hrs
Procedure, shortened: (§1)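 Primary OPCs in growth-factor-free chemically defined medium, treated with DMSO or inhibitor over a time course. Fixed cells immunostained for H4R3me2s or H4K5ac. Nuclear pixel intensity measured by confocal imaging in an average of 395 cells per condition, three biological replicates.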

[5] = biological target: Protein arginine N-methyltransferase 5 (Mus musculus) (UniProt Q8CIG8); assay: Inhibition of PRMT5 in mouse oligodendrocyte progenitor cells assessed as increase in levels of H4K5Ac at 10 nM incubated for 24 to 72 hrs by Western blot analysis; type: cell-based; settings: Oligodendrocyte progenitor cell, time 24-72 hrs
[6] = biological target: Protein arginine N-methyltransferase 5 (Mus musculus) (UniProt Q8CIG8); assay: Inhibition of PRMT5 in Trp53fl/fl wild type mouse oligodendrocyte progenitor cells assessed as decreased in number of differentiating cells at 10 nM by cell count assay; type: cell-based
Procedure, shortened: (§2)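 Primary OPCs from Trp53fl/fl mice (P7 immunopanning for PDGFRα), uninfected, alongside Cre-retrovirus-infected Trp53−/− counterparts. Cultured in SATO medium with PDGF-AA 10 ng/ml + bFGF 20 ng/ml (proliferating) or without growth factors + T3 60 nM (differentiating). Treated ± 10 nM inhibitor, DMSO controls. Cell counts averaged over three biological replicates.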

[7] = Effect on cell proliferation in mouse oligodendrocyte progenitor cells assessed as Ki67+/PDGFRalpha+ cell count measured after 12 to 48 hrs by immunoreactivity based assay; type: toxicity; settings: time 12-48 hrs
Procedure, shortened: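 P7 mouse OPCs immunopanned for PDGFRα, kept proliferating in SATO medium with PDGF-AA and bFGF, then treated with inhibitor or DMSO. Cells fixed in 4% PFA and immunostained for PDGFRα and KI67. Double-positive (KI67+ PDGFRα+) cells counted by confocal imaging from three biological replicates.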

[8] = biological target: Protein arginine N-methyltransferase 5 (Mus musculus) (UniProt Q8CIG8); assay: Inhibition of PRMT5 in mouse oligodendrocyte progenitor cells assessed as decrease in levels of H4R3me2s incubated for 24 to 72 hrs by immunoreactivity based analysis; settings: Oligodendrocyte progenitor cell, time 24-72 hrs; procedure, shortened: as §1
[9] = biological target: Protein arginine N-methyltransferase 5 (Mus musculus) (UniProt Q8CIG8); assay: Inhibition of PRMT5 in Trp53-/- mouse oligodendrocyte progenitor cells assessed as reduction of the number of cleaved caspase--3-positive CNP+ cells in differentiating OPCs; type: cell-based; settings: Oligodendrocyte progenitor cell
Procedure, shortened: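 Trp53−/− OPCs (Trp53fl/fl OPCs infected with Cre retrovirus) and Trp53fl/fl OPCs held in differentiating conditions (no growth factors, 60 nM T3) with or without 10 nM inhibitor. Immunostained for CNP and cleaved caspase-3 with DAPI. CNP+/DAPI+ ratio and cleaved caspase-3 intensity from three biological replicates, expressed relative to untreated cells of the same genotype.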

[10] = biological target: Protein arginine N-methyltransferase 5 (Mus musculus) (UniProt Q8CIG8); assay: Inhibition of PRMT5 in mouse oligodendrocyte progenitor cells assessed as decrease in expression of P53-responsive genes ((Mdm2, Cdkn1a, Perp) after 48 hrs by qRT-PCR analysis; type: cell-based; settings: Oligodendrocyte progenitor cell
[11] = biological target: Protein arginine N-methyltransferase 5 (Mus musculus) (UniProt Q8CIG8); assay: Inhibition of PRMT5 in mouse oligodendrocyte progenitor cells assessed as decrease in levels of H4R3me2s in presence of 0.2 uM KAT inhibitor NU-9056 after 24 to 48 hrs by immunoreactivity based analysis; settings: Oligodendrocyte progenitor cell, time 24-48 hrs
[12] = biological target: Protein arginine N-methyltransferase 5 (Mus musculus) (UniProt Q8CIG8); assay: Inhibition of PRMT5 in mouse oligodendrocyte progenitor cells assessed as decrease in expression of P53-responsive genes ((Mdm2, Cdkn1a, Perp) in presence of 0.2 uM KAT inhibitor NU-9056 after 48 hrs by qRT-PCR analysis; type: cell-based; settings: Oligodendrocyte progenitor cell
[13] = biological target: Protein arginine N-methyltransferase 5 (Mus musculus) (UniProt Q8CIG8); assay: Inhibition of PRMT5 in mouse oligodendrocyte progenitor cells assessed as decreased in number of differentiating cells in presence of 100 uM KAT inhibitor Butyrolactone-3 after 24 to 48 hrs by CNP and MBP staining based assay; settings: Oligodendrocyte progenitor cell, time 24-48 hrs
[14] = biological target: Protein arginine N-methyltransferase 5 (Mus musculus) (UniProt Q8CIG8); assay: Inhibition of PRMT5 in mouse oligodendrocyte progenitor cells assessed as decreased in number of differentiating cells in presence of 0.2 uM KAT inhibitor NU-9056 after 24 to 48 hrs by CNP and MBP staining based assay; settings: Oligodendrocyte progenitor cell, time 24-48 hrs
[15] = Effect on cell proliferation in Trp53fl/fl wild type mouse oligodendrocyte progenitor cells at 10 nM by cell count assay; type: toxicity, cell-based; settings: 0.01 µM; procedure, shortened: as §2
[16] = biological target: Protein arginine N-methyltransferase 5 (Mus musculus) (UniProt Q8CIG8); assay: Inhibition of PRMT5 in mouse oligodendrocyte progenitor cells assessed as decrease in expression of P53-responsive genes ((Mdm2, Cdkn1a, Perp) in presence of 100 uM KAT inhibitor Butyrolactone-3 after 48 hrs by qRT-PCR analysis; type: cell-based; settings: Oligodendrocyte progenitor cell

| inhibition [2] | inhibition [3] | inhibition [4] | inhibition [5] | inhibition [6] | inhibition [8] | inhibition [9] | inhibition [10] | inhibition [11] | inhibition [12] | inhibition [13] | inhibition [14] | inhibition [16] | Structure (SMILES) | inhibition [1] | Activity [7] | Activity [15] |
| --- | --- | --- | --- | --- | --- | --- | --- | --- | --- | --- | --- | --- | --- | --- | --- | --- |
| – | – | – | – | – | – | – | – | – | – | – | – | – | CC(/C=C/C(=O)NO)=C\[C@@H](C)C(=O)c1ccc(N(C)C)cc1 | Active | – | – |
| Active | inactive | Active | Active | Active | Active | Active | Active | inactive | inactive | inactive | inactive | inactive | O=C(NC[C@H](O)CN1CCc2ccccc2C1)c1ccnc(NC2CCC2)c1 | – | Non-Toxic | Toxic |

From ChEMBL document CHEMBL5712082, “PRMT5-mediated regulation of developmental myelination” (Nat Commun, 2018)
